Active and inactive are the calls of the source. No cut-off for these calls is given here.
Tests used:
Klebsiella pneumoniae [1] = assay: Potentiation of colistin-induced antibacterial activity against colistin resistant Klebsiella pneumoniae B9 assessed as colistin MIC at 5 uM incubated for 16 hrs by broth microdilution method; format: functional
How it was run: (§1)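 Bacteria grown 6 h in CAMHB, diluted to 5×10^5 CFU/mL. Fixed adjuvant concentration added from DMSO stock; an undosed aliquot gives the colistin MIC alone. Colistin serially two-fold diluted in the compound-dosed suspension. MIC taken at 90% growth inhibition versus untreated wells. Fold change is colistin MIC alone over MIC with adjuvant. Duplicate, repeated at least twice.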

Klebsiella pneumoniae [2] = assay: Potentiation of colistin-induced antibacterial activity against colistin-resistant Klebsiella pneumoniae B9 assessed as fold change in colistin MIC at 5 uM incubated for 16 hrs by broth microdilution method; format: functional; how it was run: as §1
Klebsiella pneumoniae [3] = assay: Antibacterial activity against Klebsiella pneumoniae B9 assessed as inhibition of bacterial growth incubated for 16 hrs by broth microdilution method; format: functional
How it was run: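 Broth microdilution in CAMHB. Six-hour culture diluted to 5×10^5 CFU/mL, compound added from DMSO stock, two-fold serial dilution. MIC is the lowest concentration giving 90% growth inhibition versus untreated wells. Run in duplicate, repeated at least twice.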

Klebsiella pneumoniae [4] = assay: Potentiation of colistin-induced antibacterial activity against colistin-resistant Klebsiella pneumoniae B9 assessed as fold change in colistin MIC at 3 uM incubated for 16 hrs by broth microdilution method; format: functional; how it was run: as §1
Klebsiella pneumoniae [5] = assay: Potentiation of colistin-induced antibacterial activity against colistin-resistant Klebsiella pneumoniae B9 assessed as colistin MIC at 3 uM incubated for 16 hrs by broth microdilution method; format: functional; how it was run: as §1
Klebsiella pneumoniae [6] = assay: Potentiation of colistin-induced antibacterial activity against colistin-resistant Klebsiella pneumoniae B9 assessed as colistin MIC at 1 uM incubated for 16 hrs by broth microdilution method; format: functional; how it was run: as §1
Klebsiella pneumoniae [7] = assay: Potentiation of colistin-induced antibacterial activity against colistin resistant Klebsiella pneumoniae F2210291 harbouring mcr-1 gene assessed as colistin MIC at 5 uM incubated for 16 hrs by broth microdilution method; format: functional; how it was run: as §1
Klebsiella pneumoniae [8] = assay: Potentiation of colistin-induced antibacterial activity against colistin resistant Klebsiella pneumoniae I2 assessed as colistin MIC at 5 uM incubated for 16 hrs by broth microdilution method; format: functional; how it was run: as §1
Pseudomonas aeruginosa [9] = assay: Antimicrobial activity against colistin resistant Pseudomonas aeruginosa TRPA 162 assessed as inhibition of microbial growth incubated for 16 hrs by broth microdilution method; format: functional, organism-based
How it was run: (§2)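 Bacteria grown 6 h in cation-adjusted Mueller Hinton broth (CAMHB), subcultured to 5×10^5 CFU/mL. Compound added from DMSO stock and serially two-fold diluted in the culture. Incubated stationary at 37 °C for 16 h. MIC taken as the lowest concentration giving 90% growth inhibition versus untreated wells. Duplicate, repeated at least twice.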

Klebsiella pneumoniae [10] = assay: Potentiation of colistin-induced antibacterial activity against colistin resistant Klebsiella pneumoniae C3 assessed as colistin MIC at 5 uM incubated for 16 hrs by broth microdilution method; format: functional; how it was run: as §1
Escherichia coli [11] = assay: Antimicrobial activity against colistin resistant Escherichia coli 25922 harbouring mcr-1 gene assessed as inhibition of microbial growth incubated for 16 hrs by broth microdilution method; format: functional, organism-based; how it was run: as §2
Pseudomonas aeruginosa [12] = assay: Potentiation of colistin-induced antimicrobial activity against colistin-resistant Pseudomonas aeruginosa TRPA 162 assessed as colistin MIC at 5 uM incubated for 16 hrs by broth microdilution method; format: functional; how it was run: as §1
Klebsiella pneumoniae [13] = assay: Potentiation of colistin-induced antibacterial activity against colistin resistant Klebsiella pneumoniae F9 assessed as colistin MIC at 5 uM incubated for 16 hrs by broth microdilution method; format: functional; how it was run: as §1
Acinetobacter baumannii [14] = assay: Potentiation of colistin-induced antimicrobial activity against colistin resistant Acinetobacter baumannii 3941 assessed as assessed as colistin MIC at 5 uM incubated for 16 hrs by broth microdilution method; format: functional; how it was run: as §1
Escherichia coli [15] = assay: Potentiation of colistin-induced antimicrobial activity against colistin resistant Escherichia coli 25922 harbouring mcr-1 gene assessed as colistin MIC at 5 uM incubated for 16 hrs by broth microdilution method; format: functional; how it was run: as §1
Acinetobacter baumannii [16] = assay: Antimicrobial activity against colistin resistant Acinetobacter baumannii 3941 assessed as inhibition of microbial growth incubated for 16 hrs by broth microdilution method; format: functional, organism-based; how it was run: as §2
Klebsiella pneumoniae [17] = assay: Potentiation of colistin-induced antibacterial activity against colistin-resistant Klebsiella pneumoniae B9 assessed as fold change in colistin MIC at 1 uM incubated for 16 hrs by broth microdilution method; format: functional; how it was run: as §1

Structure (SMILES)	MIC (Klebsiella pneumoniae [1])	fold change (FC) (Klebsiella pneumoniae [2])	MIC (Klebsiella pneumoniae [3])	fold change (FC) (Klebsiella pneumoniae [4])	MIC (Klebsiella pneumoniae [5])	MIC (Klebsiella pneumoniae [6])	other results
O=C1Nc2cc(Br)ccc2/C1=C1/Nc2ccc(Br)cc2/C1=N\O	4 µg/mL	128	> 200 µM	–	–	–	–
O=C1Nc2cc(Br)ccc2/C1=C1/Nc2ccc(Cl)cc2/C1=N\O	2 µg/mL	256	> 200 µM	32	16 µg/mL	> 64 µg/mL	–
O=C1Nc2cc(Br)ccc2/C1=C1/Nc2ccc(-c3ccccc3)cc2/C1=N\O	> 16 µg/mL	–	> 200 µM	–	–	–	–
O=C1Nc2ccccc2/C1=C1/Nc2c(Cl)cccc2/C1=N\O	> 16 µg/mL	–	> 200 µM	–	–	–	–
O=C1Nc2ccc(Br)cc2/C1=C1/Nc2ccccc2/C1=N\O [INDIRUBIN 2]	> 16 µg/mL	–	> 200 µM	–	–	–	–
O=C1Nc2cc(Br)ccc2/C1=C1/Nc2c(cccc2C(F)(F)F)/C1=N\O	2 µg/mL	256	> 200 µM	128	4 µg/mL	64 µg/mL	–
O=C1Nc2cc(Br)ccc2/C1=C1/Nc2c(Br)cccc2/C1=N\O	1 µg/mL	512	> 200 µM	256	2 µg/mL	32 µg/mL	MIC (Klebsiella pneumoniae [7]): 2 µg/mL; MIC (Klebsiella pneumoniae [8]): 4 µg/mL; Activity (Pseudomonas aeruginosa [9]): inactive; MIC (Klebsiella pneumoniae [10]): 4 µg/mL; Activity (Escherichia coli [11]): inactive; MIC (Pseudomonas aeruginosa [12]): > 16 µg/mL; MIC (Klebsiella pneumoniae [13]): 4 µg/mL; MIC (Acinetobacter baumannii [14]): > 16 µg/mL; MIC (Escherichia coli [15]): 1 µg/mL; Activity (Acinetobacter baumannii [16]): inactive; fold change (FC) (Klebsiella pneumoniae [17]): 16
O=C1Nc2cc(Br)ccc2/C1=C1/Nc2ccc(C(F)(F)F)cc2/C1=N\O	8 µg/mL	64	> 200 µM	–	–	–	–
O=C1Nc2cc(Br)ccc2/C1=C1/Nc2cc(Br)ccc2/C1=N\O	8 µg/mL	64	> 200 µM	–	–	–	–
COc1ccc2c(c1)NC(=O)/C2=C1\Nc2ccccc2\C1=N/O	> 16 µg/mL	–	> 200 µM	–	–	–	–
O=C1Nc2c(Cl)cccc2/C1=C1/Nc2ccccc2/C1=N\O	> 16 µg/mL	–	> 200 µM	–	–	–	–
O=C1Nc2cc(Br)ccc2/C1=C1/Nc2c(Cl)cccc2/C1=N\O	1 µg/mL	512	> 200 µM	256	2 µg/mL	32 µg/mL	MIC (Klebsiella pneumoniae [7]): 2 µg/mL; MIC (Klebsiella pneumoniae [8]): 4 µg/mL; Activity (Pseudomonas aeruginosa [9]): inactive; MIC (Klebsiella pneumoniae [10]): 4 µg/mL; Activity (Escherichia coli [11]): inactive; MIC (Pseudomonas aeruginosa [12]): > 16 µg/mL; MIC (Klebsiella pneumoniae [13]): 4 µg/mL; MIC (Acinetobacter baumannii [14]): > 16 µg/mL; MIC (Escherichia coli [15]): 2 µg/mL; Activity (Acinetobacter baumannii [16]): inactive; fold change (FC) (Klebsiella pneumoniae [17]): 16
O=C1Nc2cc(Br)ccc2/C1=C1/Nc2c(F)cccc2/C1=N\O	2 µg/mL	256	> 200 µM	256	2 µg/mL	> 64 µg/mL	MIC (Klebsiella pneumoniae [7]): 2 µg/mL; MIC (Klebsiella pneumoniae [8]): 4 µg/mL; Activity (Pseudomonas aeruginosa [9]): inactive; MIC (Klebsiella pneumoniae [10]): 4 µg/mL; Activity (Escherichia coli [11]): inactive; MIC (Pseudomonas aeruginosa [12]): > 16 µg/mL; MIC (Klebsiella pneumoniae [13]): 4 µg/mL; MIC (Acinetobacter baumannii [14]): > 16 µg/mL; MIC (Escherichia coli [15]): 2 µg/mL; Activity (Acinetobacter baumannii [16]): inactive
O=C1Nc2ccccc2/C1=C1/Nc2ccccc2/C1=N\O	> 16 µg/mL	–	> 200 µM	–	–	–	–
O=C1Nc2cc(C(F)(F)F)ccc2/C1=C1/Nc2ccccc2/C1=N\O	8 µg/mL	64	> 200 µM	–	–	–	–
